# Measured values published in ChEMBL document CHEMBL3286203, “Reactive oxygen species (ROS) inducible DNA cross-linking agents and their effect on cancer cells and normal lymphocytes” (J Med Chem, 2014).
# Activity calls are given as the source filed them. The rule behind the calls is not given here.
# Columns and labels:
# [1] = system: SF-539; test: Cytotoxicity against human SF539 cells assessed as growth inhibition at 10 uM after 48 hrs by SRB assay; assay type: functional, cell-based
# Outline: (§1)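 Single-dose screen run by the NCI Developmental Therapeutics Program (NCI-60). Cells were grown in RPMI 1640 with 5% fetal bovine serum and 2 mM L-glutamine. They were plated at 5000–40 000 cells/well, depending on doubling time. Each line was run in two plates and exposed to 10 μM drug for 48 h at 37 °C, 5% CO2, 100% humidity. Read-out was growth percent.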
# [2] = system: SNB-75; test: Cytotoxicity against human SNB75 cells assessed as growth inhibition at 10 uM after 48 hrs by SRB assay; assay type: functional, cell-based
# Outline: (§2)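 NCI-60 DTP human tumour line screen. Cells grown in RPMI 1640 with 5% fetal bovine serum and 2 mM L-glutamine, plated at 5000–40 000 cells/well according to doubling time. Single dose of 10 μM for 48 h at 37 °C, 5% CO2, 95% air, 100% humidity, two plates per line. Read-out is growth percent.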
# [3] = system: U-251; test: Cytotoxicity against human U251 cells assessed as growth inhibition at 10 uM after 48 hrs by SRB assay; assay type: functional, cell-based; outline: as §2
# [4] = system: Malme-3M; test: Cytotoxicity against human MALME-3M cells assessed as growth inhibition at 10 uM after 48 hrs by SRB assay; assay type: functional, cell-based
# Outline: (§3)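 NCI DTP 60-cell-line screen run at the NCI. Cells were grown in RPMI 1640 with 5% FBS and 2 mM L-glutamine. They were seeded at 5000–40 000 cells/well depending on doubling time and grown in two plates per line. Each was exposed to a single 10 μM dose for 48 h at 37 °C, 5% CO2, 95% air, 100% humidity. Read-out was percent growth.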
# [5] = system: MDA-MB-435; test: Cytotoxicity against human MDA-MB-435 cells assessed as growth inhibition at 10 uM after 48 hrs by SRB assay; assay type: functional, cell-based; outline: as §1
# [6] = system: SK-MEL-28; test: Cytotoxicity against human SK-MEL-28 cells assessed as growth inhibition at 10 uM after 48 hrs by SRB assay; assay type: functional, cell-based; outline: as §1
# [7] = system: SK-MEL-5; test: Cytotoxicity against human SK-MEL-5 cells assessed as growth inhibition at 10 uM after 48 hrs by SRB assay; assay type: functional, cell-based; outline: as §1
# [8] = system: IGROV-1; test: Cytotoxicity against human IGROV1 cells assessed as growth inhibition at 10 uM after 48 hrs by SRB assay; assay type: functional, cell-based; outline: as §3
# [9] = system: OVCAR-3; test: Cytotoxicity against human OVCAR3 cells assessed as growth inhibition at 10 uM after 48 hrs by SRB assay; assay type: functional, cell-based; outline: as §1
# [10] = system: OVCAR-4; test: Cytotoxicity against human OVCAR4 cells assessed as growth inhibition at 10 uM after 48 hrs by SRB assay; assay type: functional, cell-based; outline: as §1
# [11] = system: NCI/ADR-RES; test: Cytotoxicity against human NCI-ADR-RES cells assessed as growth inhibition at 10 uM after 48 hrs by SRB assay; assay type: functional, cell-based; outline: as §1
# [12] = system: SK-OV-3; test: Cytotoxicity against human SKOV3 cells assessed as growth inhibition at 10 uM after 48 hrs by SRB assay; assay type: functional, cell-based; outline: as §1
# [13] = system: A498; test: Cytotoxicity against human A498 cells assessed as growth inhibition at 10 uM after 48 hrs by SRB assay; assay type: functional, cell-based; outline: as §3
# [14] = system: CAKI-1; test: Cytotoxicity against human Caki1 cells assessed as growth inhibition at 10 uM after 48 hrs by SRB assay; assay type: functional, cell-based; outline: as §3
# [15] = system: RXF 393; test: Cytotoxicity against human RXF393 cells assessed as growth inhibition at 10 uM after 48 hrs by SRB assay; assay type: functional, cell-based; outline: as §1
# [16] = system: TK-10; test: Cytotoxicity against human TK10 cells assessed as growth inhibition at 10 uM after 48 hrs by SRB assay; assay type: functional, cell-based; outline: as §2
# [17] = system: UO-31; test: Cytotoxicity against human UO31 cells assessed as growth inhibition at 10 uM after 48 hrs by SRB assay; assay type: functional, cell-based; outline: as §2
# [18] = system: MCF7; test: Cytotoxicity against human MCF7 cells assessed as growth inhibition at 10 uM after 48 hrs by SRB assay; assay type: functional, cell-based; outline: as §1
# [19] = system: MDA-MB-231; test: Cytotoxicity against human MDA-MB-231 cells assessed as growth inhibition at 10 uM after 48 hrs by SRB assay; assay type: functional, cell-based; outline: as §1
# [20] = system: T47D; test: Cytotoxicity against human T47D cells assessed as growth inhibition at 10 uM after 48 hrs by SRB assay; assay type: functional, cell-based; outline: as §2
# [21] = system: HOP-62; test: Cytotoxicity against human HOP62 cells assessed as growth inhibition at 10 uM after 48 hrs by SRB assay; assay type: functional, cell-based; outline: as §3
# [22] = system: NCI-H226; test: Cytotoxicity against human NCI-H226 cells assessed as growth inhibition at 10 uM after 48 hrs by SRB assay; assay type: functional, cell-based; outline: as §1
# [23] = system: NCI-H322M; test: Cytotoxicity against human NCI-H322M cells assessed as growth inhibition at 10 uM after 48 hrs by SRB assay; assay type: functional, cell-based; outline: as §1
# [24] = system: NCI-H460; test: Cytotoxicity against human NCI-H460 cells assessed as growth inhibition at 10 uM after 48 hrs by SRB assay; assay type: functional, cell-based; outline: as §1
# [25] = system: COLO 205; test: Cytotoxicity against human COLO205 cells assessed as growth inhibition at 10 uM after 48 hrs by SRB assay; assay type: functional, cell-based; outline: as §3
# [26] = system: HCT-116; test: Cytotoxicity against human HCT116 cells assessed as growth inhibition at 10 uM after 48 hrs by SRB assay; assay type: functional, cell-based; outline: as §3
# [27] = system: KM12; test: Cytotoxicity against human KM12 cells assessed as growth inhibition at 10 uM after 48 hrs by SRB assay; assay type: functional, cell-based; outline: as §3
# [28] = system: SW-620; test: Cytotoxicity against human SW620 cells assessed as growth inhibition at 10 uM after 48 hrs by SRB assay; assay type: functional, cell-based; outline: as §2
# [29] = system: SF-295; test: Cytotoxicity against human SF295 cells assessed as growth inhibition at 10 uM after 48 hrs by SRB assay; assay type: functional, cell-based; outline: as §1
# [30] = Induction of [32P]-labeled 49-mer oligonucleotide duplex DNA 12 with GNC sequence at terminus (unknown origin) interstrand cross-linking at 1 mM after 16 hrs by PAGE
# Outline: (§4)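 32P-labelled 12a (1.0 μM) annealed with 1.5 equiv of 12b in 10 mM potassium phosphate pH 7 / 100 mM NaCl (65 °C for 3 min, then slow cooling). Duplex incubated with compound (final 1 μM–5 mM), with or without H2O2, in NaCl and potassium phosphate pH 8 at room temperature for 16 h. Quenched in formamide; 20% denaturing PAGE.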
# [31] = Induction of [32P]-labeled 49-mer oligonucleotide duplex DNA 12 with GNC sequence at terminus (unknown origin) interstrand cross-linking at 1 mM after 16 hrs by PAGE in presence of H2O2; outline: as §4
# [32] = system: EKVX; test: Cytotoxicity against human EKVX cells assessed as growth inhibition at 10 uM after 48 hrs by SRB assay; assay type: functional, cell-based; outline: as §3
# [33] = system: SR; test: Cytotoxicity against human SR cells assessed as growth inhibition at 10 uM after 48 hrs by SRB assay; assay type: functional, cell-based; outline: as §2
# [34] = system: RPMI-8226; test: Cytotoxicity against human RPMI8226 cells assessed as growth inhibition at 10 uM after 48 hrs by SRB assay; assay type: functional, cell-based; outline: as §1
# [35] = system: MOLT-4; test: Cytotoxicity against human MOLT4 cells assessed as growth inhibition at 10 uM after 48 hrs by SRB assay; assay type: functional, cell-based; outline: as §1
# [36] = system: HL-60(TB); test: Cytotoxicity against human HL-60(TB) cells assessed as growth inhibition at 10 uM after 48 hrs by SRB assay; assay type: functional, cell-based; outline: as §3
structure (smiles),measurement,setting,value
CC1(C)OB(c2ccc(N(CCCl)CCBr)cc2)OC1(C)C,growth inhibition (GI),[1],Active
same,growth inhibition (GI),[2],Active
same,growth inhibition (GI),[3],Active
same,growth inhibition (GI),[4],Active
same,growth inhibition (GI),[5],Active
same,growth inhibition (GI),[6],Active
same,growth inhibition (GI),[7],Active
same,growth inhibition (GI),[8],Active
same,growth inhibition (GI),[9],Active
same,growth inhibition (GI),[10],Active
same,growth inhibition (GI),[11],Active
same,growth inhibition (GI),[12],Active
same,growth inhibition (GI),[13],Active
same,growth inhibition (GI),[14],Active
same,growth inhibition (GI),[15],Active
same,growth inhibition (GI),[16],Active
same,growth inhibition (GI),[17],Active
same,growth inhibition (GI),[18],Active
same,growth inhibition (GI),[19],Active
same,growth inhibition (GI),[20],Active
same,growth inhibition (GI),[21],Active
same,growth inhibition (GI),[22],Active
same,growth inhibition (GI),[23],Active
same,growth inhibition (GI),[24],Active
same,growth inhibition (GI),[25],Active
same,growth inhibition (GI),[26],Active
same,growth inhibition (GI),[27],Active
same,growth inhibition (GI),[28],Active
same,growth inhibition (GI),[29],Active
same,Activity,[30],inactive
same,Activity,[31],37%
same,growth inhibition (GI),[32],Active
same,growth inhibition (GI),[33],Active
same,growth inhibition (GI),[34],Active
same,growth inhibition (GI),[35],Active
same,growth inhibition (GI),[36],Active
